Measurements from different studies.
Lines come from different studies, so protocols differ.
EGFR: Epidermal growth factor receptor (EGFR, Homo sapiens, UniProt P00533)
EGFR G719C: Epidermal growth factor receptor (EGFR, Homo sapiens, UniProt P00533, G719C)
EGFR G719S: Epidermal growth factor receptor (EGFR, Homo sapiens, UniProt P00533, G719S)
EGFR T790M: Epidermal growth factor receptor (EGFR, Homo sapiens, UniProt P00533, T790M)
EGFR L858R/T790M: Epidermal growth factor receptor (EGFR, Homo sapiens, UniProt P00533, L858R/T790M)
EGFR del752-759: Epidermal growth factor receptor (EGFR, Homo sapiens, UniProt P00533, del752-759)
EGFR del746-750: Epidermal growth factor receptor (EGFR, Homo sapiens, UniProt P00533, del746-750)

With `COc1ccc2c(O[C@@H]3C[C@H]4C(=O)N[C@]5(C(=O)O)CC5/C=C\CCCCC[C@H](NC(=O)OC5CCCC5)C(=O)N4C3)cc(-c3csc(NC(=O)C(C)C)n3)nc2c1C` (some centres unmarked) the remaining binding was 81% (Epidermal growth factor receptor (EGFR, Homo sapiens, UniProt P00533, del747-752/P753S); cell-free assay, competition with immobilised ligand; 1 µM).
With `CC(C)[C@@H]1NC(=O)CCNC(=O)CCNC(=O)[C@H](Cc2ccc(O)cc2)NC(=O)[C@H](Cc2ccc(O)cc2)NC(=O)[C@H](Cc2ccccc2)NC(=O)[C@@H](Cc2ccc(O)cc2)NC(=O)CSC[C@@H](C(=O)NCC(N)=O)NC(=O)CCNC(=O)[C@H](CCCNC(=N)N)NC(=O)[C@H](CCCNC(=N)N)NC(=O)[C@H](Cc2ccc(O)cc2)NC(=O)[C@H](C(C)C)NC(=O)[C@H](C(C)C)NC(=O)[C@H](CC(N)=O)NC1=O` the kon was 217000 M⁻¹ s⁻¹ (EGFR; binding, SPR).
For `N[C@H]1CCN(c2nccc(-c3cnn4ncccc34)n2)C1`, the remaining binding was 88% (EGFR G719C; binding; 1 µM).
With `O=C(c1ccc(Nc2nccc(-c3cc4ccccc4s3)n2)cc1)N1CCC(N2CCCC2)CC1` the remaining binding was 94% (EGFR G719S; binding, competition with immobilised ligand; 1 µM).
`Nc1ncnc2occ(-c3ccc(NC(=O)Nc4cc(C(F)(F)F)ccc4F)cc3)c12` has a remaining signal of 12% (EGFR T790M; cell-free assay; 20 µM).
With `CCC(=O)N[C@H]1CC[C@@H](C(=O)N(C)c2ccc(-c3nc4ccccc4o3)cc2)C1` the remaining binding was 100% (EGFR; cell-free assay, competition with immobilised ligand; 1 µM).
With `C=CC(=O)Nc1cccc(Oc2nc(Nc3ccc(N4CCN(C)CC4)cc3)nc3ccsc23)c1` the inhibition was 98.4% (EGFR L858R/T790M; enzyme activity, inhibitor, ELISA; 0.1 µM).
For `CC(C)CC(=O)N1CCc2nc(-c3ccc(Br)cc3)nc(N(C)Cc3ccccc3)c2C1`, the remaining binding was 100% (EGFR del752-759; cell-free assay, competition with immobilised ligand; 0.1 µM).
With `N#CCCc1ccc2c(c1)-c1[nH]c3ccc([N+](=O)[O-])cc3c1CC(=O)N2` the remaining signal was 94.4% (EGFR; cell-free assay; 0.5 µM).
With `COc1cc2ncnc(Nc3ccc(Oc4ccccc4)cc3C)c2cc1OC` the inhibition was 26% (EGFR L858R/T790M; enzyme activity, inhibitor; 1 µM).
For `COc1ccnn2ncc(-c3ccnc(N(C)C)n3)c12`, the remaining binding was 100% (EGFR T790M; binding; 1 µM).
The inhibition of `CN(C)C1CCN(CC#Cc2nn(C3CCCC3)c3nc(NCc4ccccc4)ncc23)C1` (centres unmarked) is reported as 14% (EGFR; enzyme activity, inhibitor, FRET; 0.1 µM).
`O=C(Nc1cccnn1)N1CC(C/C=C/c2cncc(Oc3ccc(C(F)(F)F)cn3)n2)C1` has a remaining binding of 100% (EGFR G719C; cell-free assay, competition with immobilised ligand; 1 µM).
`F[C@@H]1CCN(c2nccc(-c3cnn4ncccc34)n2)C1` gave a remaining binding of 66% (EGFR del746-750; binding; 1 µM).
With `Nc1cnc(N2CCc3cc(S(=O)(=O)Nc4c(F)cc(Cl)cc4F)cc(N4CCCC4=O)c32)nc1` the remaining binding was 75% (EGFR G719S; cell-free assay, competition with immobilised ligand; 1 µM).
`CN(CCCC(F)(F)F)c1nccc(-c2cnn3ncccc23)n1` has a remaining binding of 73% (Epidermal growth factor receptor (EGFR, Homo sapiens, UniProt P00533, L861Q); binding; 1 µM).
`Cn1nc(C(F)(F)F)cc1-c1cnc(N2CCc3cc(S(=O)(=O)Nc4c(F)cc(Cl)cc4F)cc(N4CCCC4=O)c32)nc1` has a remaining binding of 100% (EGFR del752-759; cell-free assay, competition with immobilised ligand; 1 µM).
`Cc1ccc(C(=O)Nc2ccc(CN3CCN(C)CC3)c(C(F)(F)F)c2)cc1C#Cc1cnc2cccnn12` has a remaining signal of 64% (EGFR del746-750; cell-free assay; 23.5 nM).
`Cc1cc(NC(=O)c2cccc3cc(-c4cccc5[nH]nc(N)c45)ccc23)ccc1F` gave an activity vs control of 98% (EGFR T790M; enzyme activity, inhibitor; 0.1 µM).
The activity vs control of `Cc1ccc(C(=O)NCc2ccsc2)cc1C#Cc1cn(C(C)C)c2ncnc(N)c12` is reported as 56% (Epidermal growth factor receptor (EGFR, Homo sapiens, UniProt P00533, L858R); enzyme activity, inhibitor; 1 µM).
